Results on 14 molecules are retold here after PubChem BioAssay.

Assay [1] is described as follows: inhibitors of TNFa-induced NFkB p65 translocation, primary screen, imaging, HUVEC, MLSMR starter and 10KST1 sets (AID 438;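 active means inhibition above 20% together with a positive visual image hit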;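 further: compound added about 3h40 before a 20 min TNFalpha stimulation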;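 on inhibition: signal is the nuclear over cytoplasmic p65 intensity ratio per well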). The settings on record: HUVEC TNFa-induced p65 nuclear translocation; cell count: measured here: nuclei count (cytotoxicity indicator), at 2.08 µM; inhibition: at 2 µM, stronger effect = higher value, 0% TNFa-plus-vehicle, 100% no-TNFa wells.
Assay [2] is described as follows: inhibitors of mutant huntingtin aggregation, primary screen, imaging, exon1htt(103Q)mCFP cells, high-content imaging (AID 483;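 active means visual image review flags a hit and inhibition of aggregation exceeds 20%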;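 further: compound exposure lasted 3 days before fixation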;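 on nuclei count: percent of the per-plate median nuclei count of sample wells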). The following applies: exon1htt(103Q)mCFP cell line, aggregate imaging, at 2 µM; inhibition of aggregation: stronger effect = higher value; nuclei count: measured here: cell count, toxicity.
The nature of assay [3]: inhibitors of E-selectin induction by TNFa, primary screen, imaging, HUVEC, immunofluorescence, MLSMR starter and 10KST1 sets (AID 487;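 active means visually confirmed hit in the image check and inhibition above 20%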;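 on inhibition: signal is fraction of cell area covered by stained E-selectin grains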;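 on nuclei count: 100% = median nuclei count of all wells on the same plate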). The following applies: HUVEC TNFalpha-induced E-selectin immunofluorescence imaging, at 2 µM; inhibition: stronger effect = higher value; nuclei count: measured here: cell number, toxicity.
The target in assay [4] is Voltage-gated potassium channel subunit beta-2 (Rattus norvegicus) (UniProt P62483). Briefly: KvBeta enzyme negative modulators, primary screen, biochemical, NADPH fluorescence (AID 622;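 active means fluorescence slope higher than the sample average by over 3 SD, cut at about -0.22 in these data, passing the limit was not always enough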;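 further: slope of raw intensity against log time taken from 70 to 1610 s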). The following applies: recombinant KvBeta, 4-cyanobenzaldehyde reduction, at 10 µM, stronger effect = higher value.
For assay [5] the target is unchanged. Briefly: KvBeta positive modulators, primary screen, biochemical, NADPH fluorescence (AID 623;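 active means NADPH fluorescence slope more negative than the mean of all samples by about 3 SD, 99.7% confidence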;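 further: fluorescence intensity change per second fitted from 20 to 320 s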). The settings on record: Recombinant KvBeta, NADPH fluorescence decrease slope, 10 min; at 10 µM; stronger effect = lower value.
The target in assay [6] is Muscarinic acetylcholine receptor M4 (Homo sapiens) (UniProt P08173). Briefly: compounds altering M4/GIRK thallium flux, either direction, primary screen, M4 allosteric agonist project, cell-based, HEK293 M4/GIRK, BTC-AM (AID 625).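 Further: thallium influx through GIRK channels coupled to M4 in HEK293 cells with BTC-AM dye.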 The settings on record: at 10 µM, actives lie on both sides. In a few lines: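 Material: HEK293 cells with M4 receptor and GIRK channels; Times: cells overnight at 37 °C, BTC-AM loading 1 h, reads 2 min total; Technique: kinetic BTC-AM fluorescence sampled at 1 Hz, 10 s pre-addition baseline; Read-out basis: slope over 15–24 s of trace normalized to starting intensity; Controls: carbachol positive, DMSO negative.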

Assay [7] is described as follows: inhibitors of Sendai virus-induced IRF3 signaling, primary screen, TLR/RLR signaling modifier project, cell-based, Sendai virus stimulus, luciferase, 10K MLSCN set (AID 602276;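 active means inhibition at or above 50% at 10 µM; inactive means inhibition below 50%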;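 further: firefly luciferase from ISG56 promoter only with Renilla not read in this screen; 0% = Sendai virus plus DMSO and 100% = medium plus DMSO without virus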). The following applies: HEK293 RL24 IRF3 luciferase reporter, at 10 µM, stronger effect = higher value.
Assay [8] in a line: inhibitors of poly I:C-induced TLR3 signaling, primary screen, cell-based, poly I:C stimulus, luciferase, 10K MLSCN set (AID 602277;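 active means inhibition of the reporter signal at or above 50%; inactive means inhibition below 50%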). The settings on record: HEK293-TLR3 RL24 IRF3 luciferase reporter, at 10 µM, stronger effect = higher value.

Structures are written as SMILES. Active and inactive are the calls of the source.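 How the source made its calls, unless noted: active means fluorescence slope after compound addition differing from the mean of all tested samples at 99.7% confidence, mostly higher but some lower; inactive means the rest.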

Sequence of Voltage-gated potassium channel subunit beta-2 (Rattus norvegicus) (P62483 whole entry, looked up): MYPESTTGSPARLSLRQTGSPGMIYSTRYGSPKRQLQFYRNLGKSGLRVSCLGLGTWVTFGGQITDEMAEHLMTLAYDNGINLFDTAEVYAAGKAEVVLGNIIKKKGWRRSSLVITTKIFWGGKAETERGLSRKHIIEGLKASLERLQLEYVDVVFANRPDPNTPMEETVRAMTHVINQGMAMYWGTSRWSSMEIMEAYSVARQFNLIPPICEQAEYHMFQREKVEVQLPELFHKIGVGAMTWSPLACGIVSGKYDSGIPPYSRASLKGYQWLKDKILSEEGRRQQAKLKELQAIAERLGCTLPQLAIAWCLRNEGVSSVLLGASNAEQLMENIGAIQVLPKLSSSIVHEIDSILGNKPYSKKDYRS
Sequence of Muscarinic acetylcholine receptor M4 (Homo sapiens) (P08173 whole entry, looked up): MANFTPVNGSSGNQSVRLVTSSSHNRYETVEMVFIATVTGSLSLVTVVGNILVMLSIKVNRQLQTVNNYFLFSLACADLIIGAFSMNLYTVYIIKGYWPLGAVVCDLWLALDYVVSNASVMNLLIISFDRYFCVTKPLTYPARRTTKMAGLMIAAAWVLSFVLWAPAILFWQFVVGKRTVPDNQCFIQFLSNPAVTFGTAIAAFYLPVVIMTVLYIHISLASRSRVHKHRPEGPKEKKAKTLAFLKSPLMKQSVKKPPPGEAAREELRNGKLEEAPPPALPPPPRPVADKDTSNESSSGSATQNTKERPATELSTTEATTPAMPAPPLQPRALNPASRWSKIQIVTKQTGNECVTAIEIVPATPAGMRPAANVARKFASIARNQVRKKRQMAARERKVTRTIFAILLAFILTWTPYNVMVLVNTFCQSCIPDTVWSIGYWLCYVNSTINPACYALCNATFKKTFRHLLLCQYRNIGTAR

As for `CCCC(=O)Nc1ccccc1NC(=O)CN(C)S(=O)(=O)c1ccc(C)cc1`, in assay [1], the cell count worked out at 182. The inhibition in assay [1] was -6.3% (inactive); in assay [3] it was 20.2% (inactive); in assay [7], 1.42% (inactive); in assay [8], 11.1% (inactive). Further, the inhibition of aggregation in assay [2] was -6.6% (inactive). In addition, the nuclei count in assay [2] stood at 81.6%; in assay [3], 83.4%. In addition, the results for the fluorescence slope in assay [4] and in assay [6] were -0.56 (inactive) and 0.00633 (inactive), respectively. Besides, in assay [5], the NADPH fluorescence slope is -3e-05 (inactive).

`COC(=O)c1[nH]c(C)c(/C(O)=C2\C(=O)C(=O)N(CCCN3CCOCC3)C2c2ccccn2)c1C` (centres undefined): the cell count in assay [1] is 814. The inhibition in assay [1] was 0.6% (inactive); in assay [3], -1.3% (inactive); in assay [7], 12.3% (inactive); in assay [8], 9.49% (inactive). Further, in assay [2], the inhibition of aggregation is 14.2% (inactive). Besides, the nuclei count was 110% in assay [2] and 113% in assay [3]. Besides, the results for the fluorescence slope in assay [4] and in assay [6] were -0.473 (inactive) and 0.00368 (inactive), respectively. In addition, the NADPH fluorescence slope in assay [5] was -2.7e-06 (inactive).

Consider `O=C(NCCc1ccccc1)C1CCN(S(=O)(=O)N2CCC3(CC2)OCCO3)CC1`, for which the cell count in assay [1] was found to be 715. The inhibition in assay [1] is 0.2% (inactive); in assay [3] it was 16.5% (inactive); in assay [7] it was 21.6% (inactive); in assay [8], 20.5% (inactive). For the same molecule, the inhibition of aggregation in assay [2] was -7.7% (inactive). Moreover, the nuclei count came out at 111% in assay [2] and 104% in assay [3]. Moreover, the fluorescence slope in assay [4] is -0.544 (inactive); in assay [6], 0.00522 (inactive). Moreover, in assay [5], the NADPH fluorescence slope is -4.5e-05 (inactive).

As for `CCOC(=O)c1sc2nc3c(cc2c1N)COC(C)(C)C3`, the cell count in assay [1] is 746. Moreover, the inhibition was -5.9% (inactive) in assay [1], 8.8% (inactive) in assay [3], -38.4% (inactive) in assay [7] and -104% (inactive) in assay [8]. In addition, the inhibition of aggregation in assay [2] was 0.2% (inactive). Also, the nuclei count in assay [2] and in assay [3] was 105% each time. Besides, the results for the fluorescence slope in assay [4] and in assay [6] were -0.432 (inactive) and 0.0043 (inactive), respectively. Moreover, in assay [5], the NADPH fluorescence slope is -5.4e-06 (inactive).

`Cc1ccc(OC(=O)CCc2c(C)nc3ncnn3c2C)cc1`: the cell count in assay [1] is 634. Besides, the inhibition in assay [1] was -10.5% (inactive); in assay [3], -84.1% (inactive); in assay [7] it was 0.226% (inactive); in assay [8], 8.51% (inactive). For the same molecule, in assay [2], the inhibition of aggregation is 18.7% (inactive). For the same molecule, the nuclei count in assay [2] was determined as 130%; in assay [3] it was 112%. Also, the fluorescence slope was -0.551 (inactive) in assay [4] and 0.00538 (inactive) in assay [6]. The NADPH fluorescence slope in assay [5] is 9.9e-06 (inactive).

Regarding `Cc1ccc(NCc2nnc(SCC(=O)N3CCCCC3)n2CC2CCCO2)c(C)c1` (centres undefined), in assay [1], the cell count was determined as 484. Further, the inhibition in assay [1] was 3.6% (inactive); in assay [3], -63.1% (inactive); in assay [7], 20.5% (inactive); in assay [8] it was 25.6% (inactive). The inhibition of aggregation in assay [2] was -7.9% (inactive). Moreover, the nuclei count was 95.1% in assay [2] and 109% in assay [3]. In addition, the fluorescence slope was -0.534 (inactive) in assay [4] and 0.00508 (inactive) in assay [6]. Besides, the NADPH fluorescence slope in assay [5] was -1.9e-05 (inactive).

Turning to `COC(=O)c1ccccc1NC(=O)c1cc(-c2ccc(OC)c(OC)c2)on1`, in assay [1], the cell count turned out to be 443. Also, the inhibition in assay [1] is -28.4% (inactive); in assay [3], -29.1% (inactive); in assay [7], 3.07% (inactive); in assay [8] it was 5.03% (inactive). For the same molecule, the inhibition of aggregation in assay [2] was -3.3% (inactive). Besides, the figures for the nuclei count in assay [2] and in assay [3] were 104% and 111%, respectively. Besides, the results for the fluorescence slope in assay [4] and in assay [6] were -0.269 (inactive) and 0.00826 (inactive), respectively. The NADPH fluorescence slope in assay [5] was -3.4e-05 (inactive).

As for `COc1cc(C2C3=C(CC(C)(C)CC3=O)Nc3c2c(=O)[nH]c(=O)n3Cc2ccccc2)ccc1O` (centres undefined), the cell count in assay [1] is 271. For the same molecule, the inhibition in assay [1] was 15% (inactive); in assay [3], -45.4% (inactive); in assay [7] it was 9.34% (inactive); in assay [8] it was 5.06% (inactive). For the same molecule, the inhibition of aggregation in assay [2] was -4.8% (inactive). Further, the nuclei count in assay [2] was 104%; in assay [3], 114%. The results for the fluorescence slope in assay [4] and in assay [6] were -0.463 (inactive) and 0.00547 (inactive), respectively. Also, in assay [5], the NADPH fluorescence slope was -8e-05 (inactive).

`Cc1ccc(NC(=O)CSc2nnc(NC(=O)CN3CCOCC3)s2)cc1`: in assay [1], the cell count was 294. Also, the inhibition in assay [1] was -10% (inactive); in assay [3] it was -43.2% (inactive); in assay [7], 12.7% (inactive); in assay [8], 22.7% (inactive). Further, the inhibition of aggregation in assay [2] was -0.1% (inactive). The nuclei count in assay [2] was 27.7%; in assay [3], 106%. For the same molecule, the fluorescence slope is -0.438 (inactive) in assay [4] and 0.00533 (inactive) in assay [6]. Further, the NADPH fluorescence slope in assay [5] is -7.3e-05 (inactive).

Take `N#Cc1c(N)n(CCNC(=O)c2cccs2)c2nc3ccccc3nc12`: the cell count in assay [1] came to 578. Also, the inhibition was 10.7% (inactive) in assay [1], 29.4% (inactive) in assay [3], 9.96% (inactive) in assay [7] and -10% (inactive) in assay [8]. For the same molecule, the inhibition of aggregation in assay [2] is 17.7% (inactive). Also, the results for the nuclei count in assay [2] and in assay [3] were 99.9% and 105%, respectively. The values for the fluorescence slope in assay [4] and in assay [6] were -0.0517 (inactive) and 0.00574 (inactive), respectively. In addition, the NADPH fluorescence slope in assay [5] was -2.6e-05 (inactive).

Regarding `CC1(C)C2CCC1(CS(=O)(=O)NCc1ccc(C(=O)O)cc1)C(=O)C2` (centres undefined), the cell count in assay [1] is 517. Also, the inhibition was -16.3% (inactive) in assay [1], 46.1% (inactive) in assay [3], 36.1% (inactive) in assay [7] and 30.6% (inactive) in assay [8]. Besides, in assay [2], the inhibition of aggregation was 1.1% (inactive). Also, the nuclei count in assay [2] was determined as 90.1%; in assay [3] it was 100%. In addition, the fluorescence slope was -0.606 (inactive) in assay [4] and 0.00724 (inactive) in assay [6]. Also, the NADPH fluorescence slope in assay [5] was 2.9e-05 (inactive).

On to `COc1c2ccoc2nc2c(OC)c(OCC(O)C(C)(C)O)ccc12` (centres undefined), for which the cell count in assay [1] was determined as 411. Moreover, the inhibition in assay [1] was -1.6% (inactive); in assay [3], -62.9% (inactive); in assay [7] it was 15.7% (inactive); in assay [8], 7.86% (inactive). In addition, in assay [2], the inhibition of aggregation was -14.6% (inactive). The nuclei count in assay [2] is 101%; in assay [3], 138%. The fluorescence slope in assay [4] was -0.11 (inactive); in assay [6], 0.00374 (inactive). Moreover, the NADPH fluorescence slope in assay [5] is -1.8e-05 (inactive).

On to `CC(=O)c1cccc(NC(=O)c2ccc(NS(C)(=O)=O)cc2)c1`, for which the cell count in assay [1] is 486. For the same molecule, the inhibition in assay [1] is -8.9% (inactive); in assay [3], 32.6% (inactive); in assay [7], 12.2% (inactive); in assay [8], 15.9% (inactive). The inhibition of aggregation in assay [2] was 9% (inactive). The nuclei count in assay [2] came to 94.4%; in assay [3], 98.5%. Also, the fluorescence slope is -0.444 (inactive) in assay [4] and 0.00538 (inactive) in assay [6]. Also, the NADPH fluorescence slope in assay [5] was -5.1e-05 (inactive).

Turning to `COc1ccc(C2CC(=O)c3cnc(NC(=O)c4ccccc4OC)nc3C2)c(OC)c1` (centres undefined), in assay [1], the cell count is 434. Moreover, the inhibition in assay [1] was -6.7% (inactive); in assay [3] it was -80.1% (inactive); in assay [7], 14.1% (inactive); in assay [8], 6.68% (inactive). Moreover, the inhibition of aggregation in assay [2] was 15% (inactive). Also, the results for the nuclei count in assay [2] and in assay [3] were 94.2% and 107%, respectively. Besides, the figures for the fluorescence slope in assay [4] and in assay [6] were -0.459 (inactive) and 0.00664 (inactive), respectively. In assay [5], the NADPH fluorescence slope is 0.000189 (inactive).
